In ChEMBL document CHEMBL4038284, “Synthesis of novel quinoline-based 4,5-dihydro-1H-pyrazoles as potential anticancer, antifungal, antibacterial and antiprotozoal agents” (Eur J Med Chem, 2017):
Values after ≈ are worked out from the molar mass of the structure shown. Active and inactive are the calls of the source. The rule behind the calls is not given here.

Legend:
Cryptococcus neoformans [1] = test: Antifungal activity against Cryptococcus neoformans ATCC 32264 incubated for 48 hrs under dark condition by broth microdilution method; type: functional; settings: ATCC 32264, 48 h
Summary of the method: (§1)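 CLSI M27-A3 broth microdilution in RPMI-1640, DMSO ≤1%, compounds at 250-0.98 µg/mL final. Inoculum 1-5 × 10^3 CFU/mL. Incubated 48 h at 30 °C in a moist dark chamber, read at OD405. MIC80 and MIC50 taken from % inhibition dose-response curves (mean ± SEM, triplicate). Amphotericin B was the positive control.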

Staphylococcus aureus [2] = test: Antibacterial activity against vancomycin-intermediate Staphylococcus aureus after 24 hrs by resazurin dye based microdilution assay; type: functional
Summary of the method: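 MIC taken as the lowest concentration giving visible inhibition and/or by resazurin (1 mg/mL). Gentamicin was the control. Run in duplicate, repeated at least three times.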

M14 = test: Growth inhibition of human M14 cells at 10 uM incubated for 48 hrs by sulforhodamine B assay; type: functional, cell-based
Summary of the method: (§2)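 NCI 60-line panel, single 10 μM dose. Cells were grown in RPMI-1640 with 5% FBS and 2 mM L-glutamine and pre-incubated 24 h before compound addition (DMSO stock). Exposure was 48 h at 37 °C, 5% CO2. Cells were fixed with cold TCA (10% final), stained with 0.4% SRB, bound dye dissolved in 10 mM Tris base, A515 read. Growth was taken relative to time-zero and untreated control plates.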

Candida albicans [3] = test: Growth inhibition of Candida albicans ATCC 10231 at 125 ug/ml incubated for 48 hrs under dark condition by broth microdilution method relative to control; type: functional; settings: ATCC 10231, 48 h, read-out: GI
Summary of the method: (§3)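 CLSI M27-A3 broth microdilution in RPMI-1640, DMSO ≤1%. Inoculum 1-5 × 10^3 CFU/mL. Incubated 48 h at 30 °C, dark. % inhibition = 100 − (OD405 test − sterility control)/(OD405 growth control − sterility control), with growth and sterility control wells. Triplicate.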

SF-539 = test: Growth inhibition of human SF539 cells at 10 uM incubated for 48 hrs by sulforhodamine B assay; type: functional, cell-based; summary of the method: as §2
LOX IMVI = test: Growth inhibition of human LOXIMVI cells at 10 uM incubated for 48 hrs by sulforhodamine B assay; type: functional, cell-based; summary of the method: as §2
NCI-H522 = test: Growth inhibition of human NCI-H522 cells at 10 uM incubated for 48 hrs by sulforhodamine B assay; type: functional, cell-based; summary of the method: as §2
KM12 = test: Growth inhibition of human KM12 cells at 10 uM incubated for 48 hrs by sulforhodamine B assay; type: functional, cell-based; summary of the method: as §2
Cryptococcus neoformans [4] = test: Growth inhibition of Cryptococcus neoformans ATCC 32264 at 31.25 ug/ml incubated for 48 hrs under dark condition by broth microdilution method relative to control; type: functional; settings: ATCC 32264, 48 h, read-out: GI; summary of the method: as §3
A549 = test: Growth inhibition of human A549/ATCC cells at 10 uM incubated for 48 hrs by sulforhodamine B assay; type: functional, cell-based
Summary of the method: (§4)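 NCI 60-cell-line screen at a single 10 µM dose. Cells in RPMI-1640 with 5% FBS and 2 mM L-glutamine, pre-incubated 24 h, then treated for 48 h at 37 °C. TCA fixation, sulforhodamine B staining, absorbance at 515 nm. Percentage growth calculated against time-zero and untreated controls.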

SK-MEL-28 = test: Growth inhibition of human SK-MEL-28 cells at 10 uM incubated for 48 hrs by sulforhodamine B assay; type: functional, cell-based
Summary of the method: (§5)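 NCI-60 single-dose screen at 10 µM for 48 h. Cells were grown in RPMI-1640 with 5% FBS and 2 mM L-glutamine and preincubated 24 h before compound. Time-zero plates were TCA-fixed at compound addition. After exposure, cells were TCA-fixed, stained with SRB and read at 515 nm. Percentage growth was calculated against time-zero and untreated-control absorbances.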

Candida albicans [5] = test: Growth inhibition of Candida albicans ATCC 10231 at 3.4 ug/ml incubated for 48 hrs under dark condition by broth microdilution method relative to control; type: functional; settings: ATCC 10231, 48 h, read-out: GI
SNB-75 = test: Growth inhibition of human SNB75 cells at 10 uM incubated for 48 hrs by sulforhodamine B assay; type: functional, cell-based; summary of the method: as §5
TK-10 = test: Growth inhibition of human TK10 cells at 10 uM incubated for 48 hrs by sulforhodamine B assay; type: functional, cell-based; summary of the method: as §5
Malme-3M = test: Growth inhibition of human MALME-3M cells at 10 uM incubated for 48 hrs by sulforhodamine B assay; type: functional, cell-based; summary of the method: as §2
SK-OV-3 = test: Growth inhibition of human SKOV3 cells at 10 uM incubated for 48 hrs by sulforhodamine B assay; type: functional, cell-based; summary of the method: as §5
HOP-62 = test: Growth inhibition of human HOP62 cells at 10 uM incubated for 48 hrs by sulforhodamine B assay; type: functional, cell-based; summary of the method: as §4
COLO 205 = test: Growth inhibition of human COLO205 cells at 10 uM incubated for 48 hrs by sulforhodamine B assay; type: functional, cell-based; summary of the method: as §4
SN12C = test: Growth inhibition of human SN12C cells at 10 uM incubated for 48 hrs by sulforhodamine B assay; type: functional, cell-based; summary of the method: as §5
Candida albicans [6] = test: Antifungal activity against Candida albicans ATCC 10231 incubated for 48 hrs under dark condition by broth microdilution method; type: functional; settings: ATCC 10231, 48 h; summary of the method: as §1
MOLT-4 = test: Growth inhibition of human MOLT4 cells at 10 uM incubated for 48 hrs by sulforhodamine B assay; type: functional, cell-based; summary of the method: as §2
Candida albicans [7] = test: Growth inhibition of Candida albicans ATCC 10231 at 15.62 ug/ml incubated for 48 hrs under dark condition by broth microdilution method relative to control; type: functional; settings: ATCC 10231, 48 h, read-out: GI; summary of the method: as §3
HCT-116 = test: Growth inhibition of human HCT116 cells at 10 uM incubated for 48 hrs by sulforhodamine B assay; type: functional, cell-based; summary of the method: as §4
Staphylococcus aureus [8] = test: Antibacterial activity against methicillin-resistant Staphylococcus aureus ATCC 43300 after 24 hrs by resazurin dye based microdilution assay; type: functional; settings: ATCC 43300, 24 h
Summary of the method: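 Broth microdilution in Mueller Hinton broth, inoculum 5 × 10^5 – 8 × 10^5. Compound stocks diluted in MHB with 5% DMSO and 0.1% Tween 80. Incubation 24 h at 35-37 °C. MIC is the lowest concentration with visible growth inhibition and/or by resazurin (1 mg/mL) read-out. Gentamicin as control. Run in duplicate, replicated at least three times.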

Neisseria gonorrhoeae = test: Antibacterial activity against beta lactamase positive Neisseria gonorrhoeae ATCC 31426 by oxidase test; type: functional
Summary of the method: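 Agar dilution MIC on GC agar with 1% isovitalex containing increasing compound concentrations. Plates inoculated with about 1×10^4 CFU (5 µL). MIC is the lowest concentration that inhibited growth, with growth confirmed by oxidase test. Run in duplicate, repeated at least three times.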

HOP-92 = test: Growth inhibition of human HOP92 cells at 10 uM incubated for 48 hrs by sulforhodamine B assay; type: functional, cell-based; summary of the method: as §2
U-251 = test: Growth inhibition of human U251 cells at 10 uM incubated for 48 hrs by sulforhodamine B assay; type: functional, cell-based; summary of the method: as §5
Cryptococcus neoformans [9] = test: Growth inhibition of Cryptococcus neoformans ATCC 32264 at 15.62 ug/ml incubated for 48 hrs under dark condition by broth microdilution method relative to control; type: functional; settings: ATCC 32264, 48 h, read-out: GI; summary of the method: as §3
MDA-MB-468 = test: Growth inhibition of human MDA-MB-468 cells at 10 uM incubated for 48 hrs by sulforhodamine B assay; type: functional, cell-based; summary of the method: as §2

Row | Structure (SMILES) | MIC50 (Cryptococcus neoformans [1]) | MIC80 (Cryptococcus neoformans [1]) | MIC (Staphylococcus aureus [2]) | growth inhibition (GI) (M14) | inhibition of growth at 125 µg/mL (Candida albicans [3]) | growth inhibition (GI) (SF-539) | growth inhibition (GI) (LOX IMVI) | growth inhibition (GI) (NCI-H522) | growth inhibition (GI) (KM12) | inhibition of growth at 31.25 µg/mL (Cryptococcus neoformans [4]) | growth inhibition (GI) (A549) | growth inhibition (GI) (SK-MEL-28) | inhibition of growth at 3.4 µg/mL (Candida albicans [5]) | growth inhibition (GI) (SNB-75) | growth inhibition (GI) (TK-10) | growth inhibition (GI) (Malme-3M) | growth inhibition (GI) (SK-OV-3) | growth inhibition (GI) (HOP-62) | growth inhibition (GI) (COLO 205) | growth inhibition (GI) (SN12C) | also measured
1 | COc1ccc(C2=NN(c3ccccc3)C(c3cccc(Nc4ccnc5cc(Cl)ccc45)c3)C2)cc1 (stereo not given) | ≥ 250 µg/mL | ≥ 250 µg/mL | > 1000 µg/mL | inactive | 19.8% | inactive | inactive | inactive | inactive | 7.77% | inactive | inactive | 0.38% | inactive | inactive | inactive | inactive | inactive | inactive | inactive | MIC50 (Candida albicans [6]): ≥ 250 µg/mL; MIC80 (Candida albicans [6]): ≥ 250 µg/mL; growth inhibition (GI) (MOLT-4): inactive; inhibition of growth at 15.62 µg/mL (Candida albicans [7]): 8.21%; growth inhibition (GI) (HCT-116): inactive; MIC (Staphylococcus aureus [8]): > 1000 µg/mL; MIC (Neisseria gonorrhoeae): > 1000 µg/mL; growth inhibition (GI) (HOP-92): inactive; growth inhibition (GI) (U-251): inactive; inhibition of growth at 15.62 µg/mL (Cryptococcus neoformans [9]): 6.02%; growth inhibition (GI) (MDA-MB-468): inactive
2 | Clc1ccc(C2=NN(c3ccccc3)C(c3cccc(Nc4ccnc5cc(Cl)ccc45)c3)C2)cc1 (stereo not given) | ≥ 250 µg/mL | ≥ 250 µg/mL | > 1000 µg/mL | inactive | 8.35% | inactive | inactive | inactive | inactive | 0% | inactive | inactive | 0% | inactive | inactive | inactive | inactive | inactive | inactive | inactive | MIC50 (Candida albicans [6]): ≥ 250 µg/mL; MIC80 (Candida albicans [6]): ≥ 250 µg/mL; growth inhibition (GI) (MOLT-4): inactive; inhibition of growth at 15.62 µg/mL (Candida albicans [7]): 4.29%; growth inhibition (GI) (HCT-116): inactive; MIC (Staphylococcus aureus [8]): > 1000 µg/mL; MIC (Neisseria gonorrhoeae): > 1000 µg/mL; growth inhibition (GI) (HOP-92): inactive; growth inhibition (GI) (U-251): inactive; inhibition of growth at 15.62 µg/mL (Cryptococcus neoformans [9]): 0%; growth inhibition (GI) (MDA-MB-468): inactive
3 | COc1cc(C2=NN(c3ccc(Cl)cc3)C(c3cccc(Nc4ccnc5cc(Cl)ccc45)c3)C2)cc(OC)c1OC (stereo not given) | ≥ 250 µg/mL | ≥ 250 µg/mL | > 1000 µg/mL | inactive | 16.7% | inactive | inactive | inactive | inactive | 12.5% | inactive | inactive | 2.27% | inactive | inactive | inactive | inactive | inactive | inactive | inactive | MIC50 (Candida albicans [6]): ≥ 250 µg/mL; MIC80 (Candida albicans [6]): ≥ 250 µg/mL; growth inhibition (GI) (MOLT-4): inactive; inhibition of growth at 15.62 µg/mL (Candida albicans [7]): 8.02%; growth inhibition (GI) (HCT-116): inactive; MIC (Staphylococcus aureus [8]): > 1000 µg/mL; MIC (Neisseria gonorrhoeae): > 1000 µg/mL; growth inhibition (GI) (HOP-92): inactive; growth inhibition (GI) (U-251): inactive; inhibition of growth at 15.62 µg/mL (Cryptococcus neoformans [9]): 12.2%; growth inhibition (GI) (MDA-MB-468): inactive
4 | COc1ccc(C2=NN(C=O)C(c3cccc(Nc4ccnc5cc(Cl)ccc45)c3)C2)cc1 (stereo not given) | 125 µg/mL (≈ 274 µM) | ≥ 250 µg/mL | > 1000 µg/mL | Active | 28% | Active | Active | Active | Active | 29.1% | Active | Active | 3.51% | Active | Active | Active | Active | Active | Active | Active | MIC50 (Candida albicans [6]): ≥ 250 µg/mL; MIC80 (Candida albicans [6]): ≥ 250 µg/mL; growth inhibition (GI) (MOLT-4): Active; inhibition of growth at 15.62 µg/mL (Candida albicans [7]): 12.9%; growth inhibition (GI) (HCT-116): Active; MIC (Staphylococcus aureus [8]): > 1000 µg/mL; MIC (Neisseria gonorrhoeae): > 1000 µg/mL; growth inhibition (GI) (HOP-92): Active; growth inhibition (GI) (U-251): Active; inhibition of growth at 15.62 µg/mL (Cryptococcus neoformans [9]): 23.6%; growth inhibition (GI) (MDA-MB-468): Active
5 | Clc1ccc(C2=NN(c3ccc(Cl)cc3)C(c3cccc(Nc4ccnc5cc(Cl)ccc45)c3)C2)cc1 (stereo not given) | 250 µg/mL (≈ 460 µM) | ≥ 250 µg/mL | > 1000 µg/mL | inactive | 19.9% | inactive | inactive | inactive | inactive | 24.3% | inactive | inactive | 0% | inactive | inactive | inactive | inactive | inactive | inactive | inactive | MIC50 (Candida albicans [6]): ≥ 250 µg/mL; MIC80 (Candida albicans [6]): ≥ 250 µg/mL; growth inhibition (GI) (MOLT-4): inactive; inhibition of growth at 15.62 µg/mL (Candida albicans [7]): 6.09%; growth inhibition (GI) (HCT-116): inactive; MIC (Staphylococcus aureus [8]): > 1000 µg/mL; MIC (Neisseria gonorrhoeae): > 1000 µg/mL; growth inhibition (GI) (HOP-92): inactive; growth inhibition (GI) (U-251): inactive; inhibition of growth at 15.62 µg/mL (Cryptococcus neoformans [9]): 23.1%; growth inhibition (GI) (MDA-MB-468): inactive
